# pKi: −log10 of the molar value.
# Assays:
# Format in all cases: tissue-based
# [1] = target: T1, Sodium-dependent serotonin transporter (Rattus norvegicus, UniProt P31652); assay: Displacement of [3H]paroxetine from SERT in rat brain
# In short: (§1)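 Competition binding in rat cortical and striatal brain homogenates, with tissue assignment per transporter not specified. Radioligands were [3H]WIN 35,428 for DAT, [3H]nisoxetine for NET and [3H]paroxetine for SERT. Ki values are means of two independent experiments, each run in triplicate; some entries come from a single experiment (n = 1, in triplicate).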
# [2] = target: Norepinephrine transporter (Rattus norvegicus, UniProt Q9WTR4); assay: Displacement of [3H]nisoxetine from NET in rat brain; in short: as §1
# [3] = target: Sodium-dependent dopamine transporter (Rattus norvegicus, UniProt P23977); assay: Displacement of [3H]WIN-35428 from DAT in rat brain; in short: as §1
# [4] = target: T1, Sodium-dependent serotonin transporter; assay: Displacement of [3H]citalopram from SERT in rat brain
# T1 sequence (P31652 whole entry): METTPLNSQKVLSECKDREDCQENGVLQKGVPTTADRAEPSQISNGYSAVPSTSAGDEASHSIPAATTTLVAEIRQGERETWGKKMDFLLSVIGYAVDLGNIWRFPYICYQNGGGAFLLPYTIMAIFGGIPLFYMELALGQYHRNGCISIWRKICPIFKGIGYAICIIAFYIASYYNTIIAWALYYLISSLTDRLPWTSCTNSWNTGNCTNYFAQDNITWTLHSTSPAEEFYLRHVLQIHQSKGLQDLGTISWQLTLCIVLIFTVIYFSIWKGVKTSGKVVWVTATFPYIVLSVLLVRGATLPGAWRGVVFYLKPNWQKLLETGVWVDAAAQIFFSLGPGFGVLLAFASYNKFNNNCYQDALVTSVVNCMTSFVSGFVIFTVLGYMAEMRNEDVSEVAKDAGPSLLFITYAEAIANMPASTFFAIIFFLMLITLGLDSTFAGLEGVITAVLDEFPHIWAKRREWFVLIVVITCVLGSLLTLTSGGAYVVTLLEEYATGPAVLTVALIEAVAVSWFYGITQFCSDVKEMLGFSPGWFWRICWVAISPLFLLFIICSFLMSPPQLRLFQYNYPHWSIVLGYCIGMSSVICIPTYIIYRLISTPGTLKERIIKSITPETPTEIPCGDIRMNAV
# Sequence of Sodium-dependent dopamine transporter (P23977 whole entry): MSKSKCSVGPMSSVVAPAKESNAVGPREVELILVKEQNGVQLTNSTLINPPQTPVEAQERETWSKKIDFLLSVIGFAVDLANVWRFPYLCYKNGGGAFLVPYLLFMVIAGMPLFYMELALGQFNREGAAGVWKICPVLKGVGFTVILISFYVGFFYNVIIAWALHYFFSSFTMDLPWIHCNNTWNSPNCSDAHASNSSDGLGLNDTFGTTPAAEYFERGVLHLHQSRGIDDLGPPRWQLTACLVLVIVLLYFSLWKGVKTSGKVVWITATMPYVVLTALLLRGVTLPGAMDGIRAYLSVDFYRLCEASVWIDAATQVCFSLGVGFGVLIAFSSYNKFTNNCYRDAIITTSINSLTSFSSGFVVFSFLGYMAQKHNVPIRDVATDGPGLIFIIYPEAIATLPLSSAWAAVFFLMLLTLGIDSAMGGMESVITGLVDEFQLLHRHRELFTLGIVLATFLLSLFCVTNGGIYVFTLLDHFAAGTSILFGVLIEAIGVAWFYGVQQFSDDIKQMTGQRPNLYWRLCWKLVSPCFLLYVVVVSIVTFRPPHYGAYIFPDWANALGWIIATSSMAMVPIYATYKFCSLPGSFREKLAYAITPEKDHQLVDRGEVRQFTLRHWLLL
# Sequence of Norepinephrine transporter (Q9WTR4 whole entry): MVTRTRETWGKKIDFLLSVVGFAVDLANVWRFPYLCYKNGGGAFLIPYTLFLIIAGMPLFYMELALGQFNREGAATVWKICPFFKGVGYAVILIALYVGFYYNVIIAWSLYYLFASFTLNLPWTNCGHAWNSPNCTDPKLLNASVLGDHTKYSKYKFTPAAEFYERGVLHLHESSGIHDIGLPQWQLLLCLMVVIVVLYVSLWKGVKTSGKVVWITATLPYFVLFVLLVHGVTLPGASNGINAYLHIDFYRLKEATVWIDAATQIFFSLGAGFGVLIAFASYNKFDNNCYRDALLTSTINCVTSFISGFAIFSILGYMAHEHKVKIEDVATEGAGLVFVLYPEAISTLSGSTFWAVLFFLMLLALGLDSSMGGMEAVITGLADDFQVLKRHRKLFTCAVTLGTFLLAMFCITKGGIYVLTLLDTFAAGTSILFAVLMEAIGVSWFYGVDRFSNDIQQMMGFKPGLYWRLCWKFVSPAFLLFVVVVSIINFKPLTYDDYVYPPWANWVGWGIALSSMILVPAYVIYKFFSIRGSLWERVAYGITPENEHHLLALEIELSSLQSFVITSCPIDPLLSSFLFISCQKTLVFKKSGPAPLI
SMILES,pKi [1],pKi [2],pKi [3],pKi [4]
CN(C)Cc1cc(F)ccc1Sc1ccc(Cl)cc1N,9.46,6.04,5.74,–
CN(C)Cc1cc(F)ccc1Oc1ccc(C#N)cc1N,8.54,5.26,4.17,–
Cc1ccc(Oc2ccc(F)cc2CN(C)C)c(N)c1,8.15,6.29,5.55,–
CN(C)Cc1cc(F)ccc1Sc1ccc(C#N)cc1N,–,4.75,4.85,9.55
CN(C)Cc1cc(Cl)ccc1Oc1ccc(F)cc1N,–,5.56,5.60,8.69
Cc1ccc(Sc2ccccc2CN(C)C)c(N)c1,9.21,–,5.38,–
CN(C)Cc1ccccc1Oc1ccc(F)cc1N,7.87,5.97,5.36,–
Cc1ccc(Sc2ccc(F)cc2CN(C)C)c(N)c1,9.57,5.98,5.44,–
